This is an account of results in ChEMBL document CHEMBL3779764, “Identification and Structure-Activity Relationships of Diarylhydrazides as Novel Potent and Selective Human Enterovirus Inhibitors” (J Med Chem, 2016).

The nature of data set [1]: Selectivity index, ratio of CC50 for human RD cells to EC50 for Enterovirus 71. The following applies: read-out: Ratio CC50/EC50. Format: toxicity, cell-based. The gist of the method: (§1)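 Selectivity index is CC50/EC50, both taken from MTS-based CPE reduction assays in the same cell line (Vero or RD).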
Data set [2] has as its system Enterovirus A71. Kind of data set: Antiviral activity against Human enterovirus 71 infected in monkey African green Vero cells by MTS-based CPE reduction assay. Format: functional, organism-based. The following applies: Enterovirus A, Vero; read-out: EC50. The gist of the method: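 Vero cells (5 × 10^5) seeded, then given serial compound dilutions plus 100 TCID50 EV71. Incubated at 37 °C for 24-36 h until complete CPE in the virus-infected, compound-free control. Viability read by MTS/PMS at 498 nm. EC50 is the concentration inhibiting virus-induced CPE by 50%. At least three repeats.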

For data set [3], the system named is Enterovirus A71. Kind of data set: Induction of stabilization of Human enterovirus 71 capsid protein assessed as increase in temperature for achieving equal staining of viral genome at 50 ug/ml by SYBR green fluorescent assay. Summed up: (§2)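 SYBR green I and II added at 3× with RNase inhibitor at 1 U/µL. Mixture heated 37–70 °C in 1 °C steps, 2 min each, then cooled to 36 °C for 2 min while fluorescence was read.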

Data set [4] has as its system RD. Kind of data set: Cytotoxicity against human RD cells assessed as reduction in cell viability after 24 to 36 hrs by MTS-based CPE reduction assay. It is filed as functional. Summed up: (§3)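 Noninfected Vero or RD cells exposed to serial compound dilutions under the CPE-assay conditions (37 °C, 24-36 h). Viability measured by MTS/PMS absorbance at 498 nm. CC50 is the concentration causing 50% death of noninfected cells.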
On the technique in general: Tetrazolium assays rely on reduction of a dye to a coloured formazan, in cell work by metabolically active cells.

Data set [5] can be described thus: Cytotoxicity against african green monkey Vero cells assessed as reduction in cell viability after 24 to 36 hrs by MTS-based CPE reduction assay. The following applies: chlorocebus sabaeus. The gist of the method: as §3
In data set [6] the test system is RD. Kind of data set: Inhibition of human enterovirus 71 capsid assessed as reduction in viral replication at early stages infected in human RD cells at 20 ug/ml. It is filed as cell-based. The following applies: Enterovirus A71. Summed up: (§4)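 Time-of-addition test in RD cells infected with EV71 at MOI 0.01. Compound was added at set times relative to infection (0.05 or 20 µg/mL).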

A short description of data set [7]: Selectivity index, ratio of CC50 for african green monkey Vero cells to EC50 for Enterovirus 71. Format: toxicity, cell-based. The following applies: read-out: Ratio CC50/EC50. Summed up:
as §1

Data set [8] concerns Enterovirus A71. Nature of the data set: Antiviral activity against Enterovirus 71 infected in human RD cells after 24 to 36 hrs by MTS-based CPE reduction assay. Conditions: Enterovirus A, RD; read-out: EC50. It is filed as functional, organism-based. The gist of the method: (§5)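 RD cells given serial compound dilutions with EV71. Incubated at 37 °C for 24-36 h until full CPE in the virus control. Viability read by MTS/PMS at 498 nm. EC50 is the concentration giving 50% inhibition of virus-induced CPE. At least three independent experiments.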

In data set [9] the test system is Enterovirus A71. Kind of data set: Antiviral activity against Human enterovirus 71 infected in human RD cells after 24 to 36 hrs. The following applies: Enterovirus A. It is filed as functional, organism-based. Summed up: as §5
The subject of a further data set is Coxsackievirus B3. Nature of the data set: Antiviral activity against Human coxsackievirus B3 infected in african green monkey Vero cells after 24 to 36 hrs by MTS-based CPE reduction assay. The following applies: Enterovirus B. It is filed as functional, organism-based. The gist of the method:
(§6)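 Vero cells infected with the coxsackievirus B serotype in the presence of serial compound dilutions. CPE reduction read by MTS/PMS absorbance at 498 nm after 24-36 h at 37 °C. EC50 is the concentration giving 50% CPE inhibition. Mean ± standard deviation of at least three independent experiments.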

Data set [10] has as its system RD. Kind of data set: Inhibition of human enterovirus 71 capsid assessed as reduction in viral replication at early stages infected in human RD cells at 0.05 ug/ml. Format: cell-based. The following applies: Enterovirus A71. Summed up: as §4
A further data set relates to Coxsackievirus B5. Nature of the data set: Antiviral activity against Human coxsackievirus B5 infected in african green monkey Vero cells after 24 to 36 hrs by MTS-based CPE reduction assay. Format: functional, organism-based. Conditions: Enterovirus B. The gist of the method:
as §6

The subject of data set [11] is Enterovirus A71. Kind of data set: Induction of stabilization of Human enterovirus 71 capsid protein assessed as increase in temperature for achieving equal staining of viral genome at 5 ug/ml by SYBR green fluorescent assay. The gist of the method:
as §2

Data set [12] relates to Enterovirus A71. Kind of data set: Antiviral activity against Human enterovirus 71 infected in human RD cells assessed as reduction in virus titer measured during single replication cycle by virus titer assay. Format: functional, organism-based. Summed up:
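RD cells (5 × 10^4 per well) cultured at 37 °C, 5% CO2. Next day, treated with compound at 0.00042-33.3 µg/mL in 10% FBS, 0.5% DMSO. After 2 h, infected with EV71 at MOI 1. Supernatants serially diluted 10^-1 to 10^-8 onto fresh cells. CPE scored at 72 hpi; TCID50 calculated by Reed-Muench.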

The next data set relates to Coxsackievirus B2. Nature of the data set: Antiviral activity against Human coxsackievirus B2 infected in african green monkey Vero cells after 24 to 36 hrs by MTS-based CPE reduction assay. It is filed as functional, organism-based. Conditions: Enterovirus B. The gist of the method:
as §6

For data set [13], the system named is RD. Nature of the data set: Cytotoxicity against human RD cells infected with human enterovirus 71 measured during a single replication cycle. It is filed as cell-based.
A further data set deals with Coxsackievirus B6. Nature of the data set: Antiviral activity against Human coxsackievirus B6 infected in african green monkey Vero cells after 24 to 36 hrs by MTS-based CPE reduction assay. It is filed as functional, organism-based. The following applies: Enterovirus B. Summed up:
as §6

For the next data set, the system named is Coxsackievirus B4. Kind of data set: Antiviral activity against Human coxsackievirus B4 infected in african green monkey Vero cells by after 24 to 36 hrs MTS-based CPE reduction assay. Format: functional, organism-based. Conditions: Enterovirus B. The gist of the method:
as §6

For a further data set, the system named is Coxsackievirus B1. Kind of data set: Antiviral activity against Human coxsackievirus B1 infected in african green monkey Vero cells after 24 to 36 hrs by MTS-based CPE reduction assay. Format: functional, organism-based. The following applies: Enterovirus B. The gist of the method:
as §6

The source made the active and inactive calls. The rule behind the calls is not given here.

What is called EC50 is the midpoint of the concentration-response curve. As usually defined, the CC50 is the concentration at which the toxic effect on the cells reaches its halfway point. Consider `Cc1cc(CCCCCCCOc2ccc(C3=NCCO3)cc2)on1` [DISOXARIL], for which the values for the selectivity ratio in data set [1] and in [7] were 10.9 and 7.6, respectively. Also, the EC50 with Enterovirus A71 [2] turned out to be 19.5 µM; in the data set on Enterovirus A71 [8], 15.3 µM. For the same molecule, the result with Enterovirus A71 [3] was Active. In addition, the CC50 turned out to be 167 µM with RD [4] and 148 µM in data set [5]. In the data set on RD [6], the inhibition result is “Active”.

`O=C(c1cccs1)N(Cc1ccc(Br)cc1)c1ccc(F)cc1` displayed a concentration for a half-maximal effect (EC50) with Enterovirus A71 [9] of 1420 nM.

For the molecule `CN(C)c1ccc(C(=O)NNc2c(Cl)cccc2Cl)cc1`, the selectivity ratio in data set [1] is over 8230; in [7], over 12300. In addition, the EC50 in the data set on Coxsackievirus B3 worked out at 950 nM; in the data set with Enterovirus A71 [2], 0.02 µM; in the data set on Coxsackievirus B5, 2270 nM; in the data set with Coxsackievirus B2, 0.9 nM; in the data set with Coxsackievirus B6, 940 nM; in the data set with Coxsackievirus B4, 2570 nM. In addition, the concentration for a half-maximal effect (EC50) came to 1.3 nM in the data set on Coxsackievirus B1 and 0.03 µM with Enterovirus A71 [8]. The inhibition result in the data set on RD [10] was “Active”. Besides, the result with Enterovirus A71 [11] and with Enterovirus A71 [12] was Active. In addition, the Activity entry in the data set on RD [13] is “Non-toxic”. The CC50 (in the data set with RD [4]; in [5]) was over 247 µM throughout.
